One molecule from ChEMBL document CHEMBL2380296, “Structure-based design and optimization of 2-aminothiazole-4-carboxamide as a new class of CHK1 inhibitors” (Bioorg Med Chem Lett, 2013) can be followed below.

Data set [1] addresses Casein kinase I isoform delta (Homo sapiens, UniProt P48730). Nature of the data set: Inhibition of human CSNK1D.
Data set [2] addresses Alpha-2C adrenergic receptor (Homo sapiens) (UniProt P18825). Nature of the data set: Inhibition of adrenergic alpha-2C receptor (unknown origin) at 1 ug/mL relative to control.
Data set [3] deals with T1, hERG (KCNH2) (Homo sapiens, UniProt Q12809). Nature of the data set: Inhibition of human ERG transfected in CHO cells at 1.5 ug/mL by rubidium efflux assay relative to control. As to conditions: CHO cells transfected with human ERG. Format: cell-based.
T1 sequence (Q12809 whole entry): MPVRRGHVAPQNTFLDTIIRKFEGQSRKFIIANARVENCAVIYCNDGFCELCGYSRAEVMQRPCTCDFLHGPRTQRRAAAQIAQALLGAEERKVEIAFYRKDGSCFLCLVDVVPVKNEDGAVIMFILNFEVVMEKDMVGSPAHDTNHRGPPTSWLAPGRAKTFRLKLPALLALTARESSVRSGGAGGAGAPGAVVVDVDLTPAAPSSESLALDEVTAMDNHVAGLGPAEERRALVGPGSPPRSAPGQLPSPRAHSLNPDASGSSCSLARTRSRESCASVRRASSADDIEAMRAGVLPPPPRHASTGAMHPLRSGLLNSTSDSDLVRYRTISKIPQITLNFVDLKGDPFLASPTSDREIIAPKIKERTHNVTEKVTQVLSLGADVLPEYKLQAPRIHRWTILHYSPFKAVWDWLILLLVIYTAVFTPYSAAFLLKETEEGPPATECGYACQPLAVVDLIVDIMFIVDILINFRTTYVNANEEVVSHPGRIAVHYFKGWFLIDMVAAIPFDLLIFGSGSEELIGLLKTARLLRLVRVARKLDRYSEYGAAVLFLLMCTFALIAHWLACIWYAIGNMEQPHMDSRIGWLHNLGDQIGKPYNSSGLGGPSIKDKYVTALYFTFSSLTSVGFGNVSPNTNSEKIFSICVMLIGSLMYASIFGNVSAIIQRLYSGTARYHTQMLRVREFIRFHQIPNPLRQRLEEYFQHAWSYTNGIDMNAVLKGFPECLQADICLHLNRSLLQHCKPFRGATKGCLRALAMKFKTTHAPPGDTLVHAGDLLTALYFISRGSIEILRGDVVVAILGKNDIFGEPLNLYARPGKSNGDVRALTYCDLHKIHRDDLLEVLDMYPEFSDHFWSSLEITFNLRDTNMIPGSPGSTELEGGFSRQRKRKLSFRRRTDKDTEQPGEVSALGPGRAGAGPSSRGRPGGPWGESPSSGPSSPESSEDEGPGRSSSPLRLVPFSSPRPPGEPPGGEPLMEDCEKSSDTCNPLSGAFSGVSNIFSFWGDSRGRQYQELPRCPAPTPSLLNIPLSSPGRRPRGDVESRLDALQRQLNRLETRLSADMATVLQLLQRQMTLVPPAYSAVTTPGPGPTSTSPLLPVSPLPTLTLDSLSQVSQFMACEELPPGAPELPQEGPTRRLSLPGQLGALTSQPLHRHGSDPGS
The target of data set [4] is Protein kinase C alpha type (Homo sapiens, UniProt P17252). Nature of the data set: Inhibition of human PKCA.
In data set [5] the target is Muscarinic acetylcholine receptor M3 (Homo sapiens) (UniProt P20309). The experiment in a line: Inhibition of muscarinic M3 receptor (unknown origin) at 2 ug/mL relative to control.
Data set [6] has as its target Alpha-2B adrenergic receptor (Homo sapiens) (UniProt P18089). Nature of the data set: Inhibition of adrenergic alpha-2B receptor (unknown origin) at 1 ug/mL relative to control.
A further data set addresses Cytochrome P450 3A4 (Homo sapiens, UniProt P08684). The experiment in a line: Inhibition of CYP3A4 in human liver microsomes using […] as substrate by LC-MS/MS analysis. Format: ADME, Microsome.
Data set [7] can be described thus: Tmax in rat at 10 mg/kg, po. Type of data set: ADME, organism-based. Set-up: dose 10 mg/kg, route oral. As to conditions: in vivo.
The target in data set [8] is C-X-C chemokine receptor type 3 (Homo sapiens) (UniProt P49682). The experiment in a line: Inhibition of CXCR3 (unknown origin) at 2 ug/mL relative to control.
C-X-C chemokine receptor type 3 (Homo sapiens), sequence (P49682 whole entry): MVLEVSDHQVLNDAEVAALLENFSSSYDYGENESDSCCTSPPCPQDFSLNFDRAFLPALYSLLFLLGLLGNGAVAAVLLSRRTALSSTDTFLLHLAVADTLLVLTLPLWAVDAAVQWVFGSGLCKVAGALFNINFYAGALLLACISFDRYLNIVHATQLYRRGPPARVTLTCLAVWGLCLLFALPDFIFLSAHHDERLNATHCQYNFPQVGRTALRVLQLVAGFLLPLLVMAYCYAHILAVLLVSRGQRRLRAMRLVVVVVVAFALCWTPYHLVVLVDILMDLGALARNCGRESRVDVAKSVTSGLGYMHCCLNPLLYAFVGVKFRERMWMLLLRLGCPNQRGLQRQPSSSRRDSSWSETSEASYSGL
Data set [9] has as its target Cyclin-dependent kinase 2 (Homo sapiens, UniProt P24941). Nature of the data set: Inhibition of human CDK2. The gist of the method:
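Biochemical kinase inhibition assay. Reported values are averages of duplicate or triplicate determinations, with a standard deviation of 10%.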

The target of data set [10] is Adenosine receptor A1 (Homo sapiens) (UniProt P30542). The experiment in a line: Inhibition of adenosine A1 receptor (unknown origin) at 2 ug/mL relative to control.
Data set [11] deals with RAC-alpha serine/threonine-protein kinase (Homo sapiens, UniProt P31749). Nature of the data set: Inhibition of human AKT1.
RAC-alpha serine/threonine-protein kinase, sequence (P31749 whole entry): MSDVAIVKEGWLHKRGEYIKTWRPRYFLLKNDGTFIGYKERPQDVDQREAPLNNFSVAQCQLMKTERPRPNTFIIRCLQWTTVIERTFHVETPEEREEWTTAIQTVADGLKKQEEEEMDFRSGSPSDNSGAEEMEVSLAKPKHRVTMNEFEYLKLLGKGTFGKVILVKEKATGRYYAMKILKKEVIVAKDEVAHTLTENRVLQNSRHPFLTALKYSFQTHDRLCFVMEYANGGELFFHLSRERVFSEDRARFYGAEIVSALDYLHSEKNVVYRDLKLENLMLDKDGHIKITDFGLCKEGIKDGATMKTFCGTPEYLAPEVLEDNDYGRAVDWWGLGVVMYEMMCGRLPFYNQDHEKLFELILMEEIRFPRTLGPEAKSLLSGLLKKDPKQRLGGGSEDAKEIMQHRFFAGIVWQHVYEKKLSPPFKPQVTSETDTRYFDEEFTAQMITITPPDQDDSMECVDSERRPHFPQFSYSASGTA
Data set [12] is described as follows: AUC in rat at 10 mg/kg, po. As to conditions: plasma. Format: ADME, organism-based. Set-up: dose 10 mg/kg, route oral.
Data set [13] in a line: Plasma concentration in rat at 10 mg/kg, po measured at 1 hr. Type of data set: ADME, organism-based. Set-up: dose 10 mg/kg, route oral.
Data set [14] concerns the target Muscarinic acetylcholine receptor M4 (Homo sapiens) (UniProt P08173). Nature of the data set: Inhibition of muscarinic M4 receptor (unknown origin) at 2 ug/mL relative to control.
Data set [15] has as its target Muscarinic acetylcholine receptor M1 (Homo sapiens) (UniProt P11229). Nature of the data set: Inhibition of muscarinic M1 receptor (unknown origin) at 2 ug/mL relative to control.
Data set [16] addresses T1, hERG (KCNH2). Nature of the data set: Inhibition of human ERG at 1 uM after 5 mins by voltage clamp assay relative to control.

The structures appear in SMILES notation.

Muscarinic acetylcholine receptor M4 (Homo sapiens), sequence (P08173 whole entry): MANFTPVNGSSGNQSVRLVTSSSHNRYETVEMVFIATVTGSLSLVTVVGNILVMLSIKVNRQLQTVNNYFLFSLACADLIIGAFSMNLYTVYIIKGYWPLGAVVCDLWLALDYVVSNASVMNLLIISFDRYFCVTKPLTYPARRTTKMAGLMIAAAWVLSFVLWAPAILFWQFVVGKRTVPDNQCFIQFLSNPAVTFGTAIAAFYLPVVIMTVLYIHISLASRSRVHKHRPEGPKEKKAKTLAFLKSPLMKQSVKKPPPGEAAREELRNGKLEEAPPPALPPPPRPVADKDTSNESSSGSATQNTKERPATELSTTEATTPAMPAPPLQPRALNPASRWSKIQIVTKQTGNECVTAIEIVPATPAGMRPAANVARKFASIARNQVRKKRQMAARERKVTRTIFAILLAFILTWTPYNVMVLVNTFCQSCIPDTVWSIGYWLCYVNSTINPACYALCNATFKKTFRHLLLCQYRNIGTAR
Casein kinase I isoform delta, sequence (P48730 whole entry, canonical isoform): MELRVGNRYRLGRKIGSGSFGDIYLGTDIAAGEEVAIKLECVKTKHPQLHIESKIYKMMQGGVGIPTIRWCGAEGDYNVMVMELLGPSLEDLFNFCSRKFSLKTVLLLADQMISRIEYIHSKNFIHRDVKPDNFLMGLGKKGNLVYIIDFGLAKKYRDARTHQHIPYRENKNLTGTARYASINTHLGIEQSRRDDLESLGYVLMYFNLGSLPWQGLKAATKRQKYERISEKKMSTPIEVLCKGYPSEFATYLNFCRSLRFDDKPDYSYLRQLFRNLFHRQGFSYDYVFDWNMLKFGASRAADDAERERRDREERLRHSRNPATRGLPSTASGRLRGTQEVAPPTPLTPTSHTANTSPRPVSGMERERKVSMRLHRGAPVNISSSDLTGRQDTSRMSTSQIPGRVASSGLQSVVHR
Alpha-2B adrenergic receptor (Homo sapiens), sequence (P18089 whole entry): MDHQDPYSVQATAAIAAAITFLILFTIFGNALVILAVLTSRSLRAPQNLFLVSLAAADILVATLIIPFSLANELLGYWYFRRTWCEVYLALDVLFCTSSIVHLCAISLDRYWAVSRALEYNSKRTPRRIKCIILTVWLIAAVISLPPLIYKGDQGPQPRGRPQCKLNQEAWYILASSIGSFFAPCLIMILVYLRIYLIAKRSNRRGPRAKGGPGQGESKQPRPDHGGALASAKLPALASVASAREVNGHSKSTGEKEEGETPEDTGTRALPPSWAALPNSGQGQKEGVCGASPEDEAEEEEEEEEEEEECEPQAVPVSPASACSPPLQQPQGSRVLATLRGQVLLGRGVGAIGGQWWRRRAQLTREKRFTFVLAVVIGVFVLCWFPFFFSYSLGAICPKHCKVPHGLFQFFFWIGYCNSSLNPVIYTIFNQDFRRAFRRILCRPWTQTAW
Cytochrome P450 3A4, sequence (P08684 whole entry): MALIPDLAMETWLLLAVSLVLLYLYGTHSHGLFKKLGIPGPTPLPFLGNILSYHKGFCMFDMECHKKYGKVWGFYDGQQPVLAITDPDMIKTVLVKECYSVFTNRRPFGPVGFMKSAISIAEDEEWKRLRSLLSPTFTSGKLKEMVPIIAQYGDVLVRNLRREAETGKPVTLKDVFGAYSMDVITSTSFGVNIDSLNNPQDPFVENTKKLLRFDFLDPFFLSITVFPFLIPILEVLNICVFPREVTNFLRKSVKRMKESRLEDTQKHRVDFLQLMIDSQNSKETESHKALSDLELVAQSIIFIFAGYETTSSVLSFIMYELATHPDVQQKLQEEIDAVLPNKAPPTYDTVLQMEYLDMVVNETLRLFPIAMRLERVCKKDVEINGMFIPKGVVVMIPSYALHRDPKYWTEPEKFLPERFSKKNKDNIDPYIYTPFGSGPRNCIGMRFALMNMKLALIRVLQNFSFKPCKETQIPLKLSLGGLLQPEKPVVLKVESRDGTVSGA
Alpha-2C adrenergic receptor (Homo sapiens), sequence (P18825 whole entry): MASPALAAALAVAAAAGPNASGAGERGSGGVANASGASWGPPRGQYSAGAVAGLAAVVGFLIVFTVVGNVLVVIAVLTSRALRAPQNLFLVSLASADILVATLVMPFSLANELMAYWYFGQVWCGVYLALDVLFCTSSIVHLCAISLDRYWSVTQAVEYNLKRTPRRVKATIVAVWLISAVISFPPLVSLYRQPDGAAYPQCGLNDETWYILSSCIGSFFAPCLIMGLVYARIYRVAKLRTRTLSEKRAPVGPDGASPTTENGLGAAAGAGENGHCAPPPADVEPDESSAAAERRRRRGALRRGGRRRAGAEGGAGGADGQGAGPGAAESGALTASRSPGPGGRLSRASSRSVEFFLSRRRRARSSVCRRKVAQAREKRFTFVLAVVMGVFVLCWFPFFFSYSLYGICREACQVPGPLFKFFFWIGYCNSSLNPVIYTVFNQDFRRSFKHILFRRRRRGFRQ

`COc1ccc2c(c1)C(=O)N(c1nc(C(=O)Nc3cnccc3N3CCNCC3)cs1)C2`: the IC50 (commonly the concentration at which inhibition is half-maximal) in [1] was > 30 µM; in [4], > 30 µM; against Cytochrome P450 3A4, > 30 µM; in [9], > 30 µM; in data set [11], 4.8 µM. The inhibition (commonly the change of the read-out against control, counted positive when it falls) in data set [2] is 13.8%; in data set [5] it was 10.1%; in data set [6], 4.2%; in [8] it was 8%; in data set [10], -3.2%; in data set [14], 14.1%. Further, in [15], the inhibition was determined as 43.8%. Also, the inhibition at 1.5 ug/mL on hERG (KCNH2) [3] amounted to 24%. In addition, the Tmax (in general, the time from dosing to the highest level) in data set [7] worked out at 6 h. In addition, the area under the curve (AUC) (usually the area under the concentration-time curve, a measure of exposure) in [12] is 7.2 µM·h. This molecule gave a concentration at 1 h in data set [13] of 57 ng/mL. The inhibition at 5 min, 1 µM on hERG (KCNH2) [16] came out at 82%.
